Active and inactive are the calls of the source. No cut-off for these calls is given here.
Legend:
[1] = Stability in mouse plasma assessed as half life; format: ADME, cell-free
[2] = Stability in human plasma assessed as half life; format: ADME, cell-free
Coagulation factor X = Coagulation factor X (Homo sapiens, UniProt P00742); test: Inhibition of recombinant C-terminal 10His-tagged human coagulation factor 10a (Leu24 to Lys488 residues) expressed in baculovirus infected Sf9 insect cells using Bz-Ile-Glu-Gly-Arg-pNA as substrate preincubated for 30 mins followed by substrate addition by chromogenic assay
NCI-H596 [3] = test: Inhibition of pro-HGF stimulated cell growth in human H596 cells at […] by ELISA; format: functional, cell-based; conditions: dose 33.3 µM
HCC827 = test: Cytotoxicity against human HCC827 cells assessed as reduction in cell viability at 20 nM after 72 hrs in presence of pro-HGF by crystal violet staining based assay; format: functional
In short: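 HCC827 cells treated with gefitinib (20 nM) with or without pro-HGF (100 ng/ml) and with compound (0.1-1 µM). Viability by crystal violet staining after 72 h. Means±S.E.M., n=3-5; one-way ANOVA with Dunnett's test versus gefitinib plus pro-HGF.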

[4] = target: T1, Hepatocyte growth factor activator serine protease (Homo sapiens, UniProt Q04756); test: Inhibition of recombinant human HGFA serine protease domain using Boc-QLR-AMC as substrate preincubated for 30 mins followed by substrate addition by fluorescence based assay
T1 sequence (Q04756 whole entry): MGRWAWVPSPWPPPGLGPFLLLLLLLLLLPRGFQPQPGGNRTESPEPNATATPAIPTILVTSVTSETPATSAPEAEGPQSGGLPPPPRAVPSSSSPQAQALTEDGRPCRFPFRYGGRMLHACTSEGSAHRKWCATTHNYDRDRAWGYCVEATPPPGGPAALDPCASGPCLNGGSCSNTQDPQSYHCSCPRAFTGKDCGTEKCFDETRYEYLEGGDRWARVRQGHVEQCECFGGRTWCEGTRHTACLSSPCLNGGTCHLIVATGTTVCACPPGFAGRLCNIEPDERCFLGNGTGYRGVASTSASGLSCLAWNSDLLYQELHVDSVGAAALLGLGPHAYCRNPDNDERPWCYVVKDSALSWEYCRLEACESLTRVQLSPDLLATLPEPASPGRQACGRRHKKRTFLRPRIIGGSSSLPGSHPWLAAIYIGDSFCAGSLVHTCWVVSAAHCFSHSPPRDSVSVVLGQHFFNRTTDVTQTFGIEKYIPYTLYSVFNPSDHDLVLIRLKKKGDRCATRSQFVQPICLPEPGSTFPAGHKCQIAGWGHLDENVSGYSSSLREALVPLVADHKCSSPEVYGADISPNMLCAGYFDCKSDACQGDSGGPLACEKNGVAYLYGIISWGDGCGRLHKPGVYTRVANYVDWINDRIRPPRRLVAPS
In short: (§1)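 Inhibitor in 11-point serial dilution (0-20 µM final, 2% DMSO) pre-incubated 30 min at room temperature with enzyme in TNC buffer (25 mM Tris, 150 mM NaCl, 5 mM CaCl2, 0.01% Triton X-100, pH 8). […] Hepsin activated beforehand 24 h at 37°C. Fluorescence ex 380/em 460 nm kinetic; four-parameter fit of velocities; mean of three experiments.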

[5] = target: T2, Suppressor of tumorigenicity 14 protein (Homo sapiens, UniProt Q9Y5Y6); test: Inhibition of recombinant human N-terminal met-His6-tagged matriptase catalytic domain (Gly596 to Val855 residues) expressed in Escherichia coli using Boc-QAR-AMC as substrate preincubated for 30 mins followed by substrate addition by fluorescence based assay; in short: as §1
T2 sequence (Q9Y5Y6 whole entry): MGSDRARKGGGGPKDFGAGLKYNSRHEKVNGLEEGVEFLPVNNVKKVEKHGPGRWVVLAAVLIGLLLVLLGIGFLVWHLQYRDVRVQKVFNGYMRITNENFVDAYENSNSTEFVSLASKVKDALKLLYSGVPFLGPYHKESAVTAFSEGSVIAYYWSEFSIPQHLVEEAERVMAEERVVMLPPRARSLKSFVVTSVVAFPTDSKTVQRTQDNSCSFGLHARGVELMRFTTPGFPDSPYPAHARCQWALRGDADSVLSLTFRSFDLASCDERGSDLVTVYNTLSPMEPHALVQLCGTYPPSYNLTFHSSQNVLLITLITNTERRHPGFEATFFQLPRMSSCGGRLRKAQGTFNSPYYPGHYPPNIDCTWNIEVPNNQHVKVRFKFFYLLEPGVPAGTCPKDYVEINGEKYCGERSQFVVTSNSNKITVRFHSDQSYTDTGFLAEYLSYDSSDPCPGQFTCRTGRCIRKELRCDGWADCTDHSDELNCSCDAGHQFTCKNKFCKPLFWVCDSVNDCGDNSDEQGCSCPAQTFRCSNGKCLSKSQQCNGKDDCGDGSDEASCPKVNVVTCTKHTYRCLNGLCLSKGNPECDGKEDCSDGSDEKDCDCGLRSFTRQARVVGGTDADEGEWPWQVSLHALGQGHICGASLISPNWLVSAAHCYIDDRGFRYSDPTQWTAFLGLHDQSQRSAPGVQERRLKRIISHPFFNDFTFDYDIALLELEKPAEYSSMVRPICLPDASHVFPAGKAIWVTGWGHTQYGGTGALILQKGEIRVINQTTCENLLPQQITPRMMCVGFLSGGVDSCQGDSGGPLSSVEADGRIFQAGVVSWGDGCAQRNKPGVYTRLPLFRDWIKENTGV

Serine protease hepsin = Serine protease hepsin (Homo sapiens, UniProt P05981); test: Inhibition of recombinant human C-terminal 10-His tagged hepsin (Arg45 to Leu417) expressed in mouse myeloma cells using Boc-QAR-AMC as substrate preincubated for 30 mins followed by substrate addition by fluorescence based assay; format: single protein; in short: as §1
Prothrombin = Prothrombin (Homo sapiens, UniProt P00734); test: Inhibition of recombinant thrombin (unknown origin) using D-Phe-Pip-Arg-pNA as substrate preincubated for 30 mins followed by substrate addition by chromogenic assay
[6] = Plasma protein binding in mouse assessed as unbound fraction; format: ADME, cell-free
[7] = Half life in mouse plasma at 20 mg/kg, ip; format: ADME, organism-based; conditions: for t1/2: in vivo, 20 mg/kg
NCI-H596 [8] = test: Inhibition of pro-HGF stimulated cell growth in human H596 cells at 500 nM by ELISA; format: functional, cell-based
NCI-H596 [9] = test: Antitumor activity against human NCI-H596 cells xenografted in hHGF knock in NSG mouse assessed as tumor growth inhibition at 40 mg/kg, po administered daily for 14 to 16 days; format: functional, organism-based; conditions: time 14-16 day
In short: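 Female hHGF-KI NSG mice given 2 million H596 cells, or males given 0.5 million. Dosing started at tumor volume ~40 or ~350 mm3. Daily oral dosing at 40 mg/kg for 16 or 14 days. Tumor growth compared with control-treated mice by ANOVA with Dunnett's test, n=3-6 per group.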

NCI-H596 [10] = test: Antitumor activity against human NCI-H596 cells xenografted in hHGF knock in NSG mouse assessed as tumor growth inhibition at 40 mg/kg, po administered daily for 25 days; format: functional, organism-based; conditions: time 25.0 day
In short: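 Prevention design in female hHGF-KI NSG mice injected with ten million H596 cells. Oral dosing at 40 mg/kg daily began immediately after injection and ran for 25 days. Tumor growth tracked, n=3-5 per group, Dunnett's test versus control.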

EBC-1 = test: Cytotoxicity against human EBC-1 cells assessed as reduction in cell viability preincubated with pro-HGF for 24 hrs followed by compound addition and measured after 48 hrs by CellTiter-Glo assay; format: functional, cell-based

| t1/2 [1] [min] | t1/2 [2] [min] | SMILES | further results |
| --- | --- | --- | --- |
| > 289.1 | > 289.1 | CC(=O)N[C@H]1CC(=O)NCCCC[C@@H](C(=O)N[C@@H](CCCNC(=N)N)C(=O)c2nc3ccccc3s2)NC(=O)[C@H](C(C)C)NC1=O | – |
| > 289.1 | > 289.1 | CC(=O)N[C@H]1CC(=O)NCCCC[C@@H](C(=O)N[C@@H](CCCNC(=N)N)C(=O)c2nc3ccccc3s2)NC(=O)[C@H](CC(N)=O)NC1=O | – |
| – | – | N=C(N)Nc1ccc(C(=O)Oc2ccc3cc(C(=N)N)ccc3c2)cc1 | inhibition (NCI-H596 [3]): Active |
| – | – | COc1cc2ncnc(Nc3ccc(F)c(Cl)c3)c2cc1OCCCN1CCOCC1 | Activity (HCC827): inactive |
| 261.2 | 216.1 | CC(=O)N[C@H]1CC(=O)NCCCC[C@@H](C(=O)N[C@@H](CCCNC(=N)N)C(=O)c2nc3ccccc3s2)NC(=O)[C@H](C)NC1=O | IC50 (Coagulation factor X): > 20 µM |
| > 289.1 | > 289.1 | CC(=O)N[C@H]1CC(=O)NCCCC[C@@H](C(=O)N[C@@H](CCCNC(=N)N)C(=O)c2nc3ccccc3s2)NC(=O)CNC1=O | – |
| 274 | > 289 | CC(=O)N[C@H]1CCCCNC(=O)CC[C@@H](C(=O)N[C@@H](CCCNC(=N)N)C(=O)c2nc3ccccc3s2)NC(=O)[C@H](CC(C)C)NC1=O | IC50 (Prothrombin): > 20 µM; fraction unbound [6]: 0.184; t1/2 [7]: 0.71 h |
| > 289.1 | > 289.1 | CC(=O)N[C@H]1CC(=O)NCCCC[C@@H](C(=O)N[C@@H](CCCNC(=N)N)C(=O)c2nccs2)NC(=O)[C@H](CC(C)C)NC1=O | IC50 [4]: > 20 µM |
| – | – | Cn1cc(-c2ccc3nnc(C(F)(F)c4ccc5ncccc5c4)n3n2)cn1 | inhibition (NCI-H596 [8]): Active; Activity (NCI-H596 [9]): Active; Activity (NCI-H596 [10]): Active; Activity (EBC-1): inactive |
| 276.8 | > 289.1 | CC(=O)N[C@H]1CC(=O)NCCCC[C@@H](C(=O)N[C@@H](CCCNC(=N)N)C(=O)c2nc3ccccc3s2)NC(=O)[C@H](Cc2ccc(O)cc2)NC1=O | IC50 [4]: > 20 µM |
| 156 | 151 | CC(=O)N[C@H]1CCCCNC(=O)CC[C@@H](C(=O)N[C@@H](CCCNC(=N)N)C(=O)c2nc3ccccc3s2)NC(=O)[C@H](CCCNC(=N)N)NC1=O | IC50 (Prothrombin): > 20 µM; IC50 (Coagulation factor X): 0.155 µM; fraction unbound [6]: 0.259 |

| SMILES | t1/2 [1] [min] | t1/2 [2] [min] | further results |
| --- | --- | --- | --- |
| CC(=O)N[C@H]1CC(=O)NCCCC[C@@H](C(=O)N[C@@H](CCCNC(=N)N)C(=O)c2nc3ccccc3s2)NC(=O)[C@H](CCC(N)=O)NC1=O | > 289.1 | > 289.1 | IC50 (Coagulation factor X): > 20 µM |
| CC(=O)N[C@H]1CC(=O)NCCCC[C@@H](C(=O)N[C@@H](CCCNC(=N)N)C(=O)c2nc3ccccc3s2)NC(=O)[C@H]([C@@H](C)O)NC1=O | 192.6 | 248.5 | IC50 [4]: 11.8 µM; IC50 [5]: 3.7 nM; IC50 (Serine protease hepsin): 5.8 nM; IC50 (Coagulation factor X): 13.3 µM |
| CC(=O)N[C@H]1CCCCNC(=O)C[C@@H](C(=O)N[C@@H](CCCNC(=N)N)C(=O)c2nc3ccccc3s2)NC(=O)[C@H](CC(C)C)NC1=O | 178 | > 289 | IC50 (Prothrombin): > 20 µM; IC50 [4]: > 20 µM; IC50 [5]: 20 nM; fraction unbound [6]: 0.853 |
| CC(=O)N[C@H]1CC(=O)N(C)CCCC[C@@H](C(=O)N[C@@H](CCCNC(=N)N)C(=O)c2nc3ccccc3s2)NC(=O)[C@H](CC(C)C)NC1=O | > 289 | > 289 | IC50 [4]: 12 µM; half-life ([7]; plasma): 33.2 min |
| CC(=O)N[C@H]1CC(=O)NCCCC[C@@H](C(=O)N[C@@H](CCCNC(=N)N)C(=O)c2nc3ccccc3s2)NC(=O)[C@H](Cc2ccccc2)NC1=O | > 289.1 | > 289.1 | IC50 (Serine protease hepsin): 17 nM; t1/2 [7]: 1.61 h |
| CSCC[C@@H]1NC(=O)[C@@H](NC(C)=O)CC(=O)NCCCC[C@@H](C(=O)N[C@@H](CCCNC(=N)N)C(=O)c2nc3ccccc3s2)NC1=O | > 289.1 | > 289.1 | – |
